Test results taken from ChEMBL document CHEMBL3414471 (J Med Chem, 2015).
Active and inactive are the calls of the source. No cut-off for these calls is given here.

Key:
[1] = target: CYP2C9 (Homo sapiens, UniProt P11712); experiment: Inhibition of human CYP2C9 using diclofenac as substrate at 10 uM; format: ADME; details: probe diclofenac
[2] = target: T1, 5-hydroxytryptamine receptor 2C (Homo sapiens, UniProt P28335); experiment: Agonist activity at human 5-HT2C receptor expressed in HEK293 cells assessed as calcium flux by FLIPR assay; format: functional, cell-based
T1 sequence (P28335 whole entry): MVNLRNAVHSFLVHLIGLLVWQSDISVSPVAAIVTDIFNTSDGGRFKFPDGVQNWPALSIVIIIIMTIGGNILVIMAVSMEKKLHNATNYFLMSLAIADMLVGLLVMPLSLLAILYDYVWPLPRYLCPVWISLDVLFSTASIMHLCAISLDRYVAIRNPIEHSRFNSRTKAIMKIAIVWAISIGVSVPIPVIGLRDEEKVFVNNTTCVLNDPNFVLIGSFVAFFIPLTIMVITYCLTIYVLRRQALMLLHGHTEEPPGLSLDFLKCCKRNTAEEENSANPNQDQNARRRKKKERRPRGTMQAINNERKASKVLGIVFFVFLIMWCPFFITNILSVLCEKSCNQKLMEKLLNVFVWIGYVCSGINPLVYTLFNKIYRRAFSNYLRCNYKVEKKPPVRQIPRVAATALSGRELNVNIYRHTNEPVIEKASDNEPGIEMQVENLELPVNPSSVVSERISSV

[3] = target: T2, hERG (KCNH2) (Homo sapiens, UniProt Q12809); experiment: (§1) Inhibition of human ERG channel expressed in CHO cells at […] by patch clamp method; format: cell-based; details: CHO cells expressing human ERG channel
[4] = target: T2, hERG (KCNH2); experiment: Inhibition of human ERG channel expressed in CHO cells at 3.3 uM by patch clamp method; format: cell-based; details: CHO cells expressing human ERG channel
In short: (§2)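 hERG current recorded in CHO cells by automated patch clamp; percent inhibition at 0.37, 1.1, 3.3, 10 and 30 µM.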

[5] = target: T2, hERG (KCNH2); experiment: Inhibition of human ERG channel expressed in CHO cells at 10 uM by patch clamp method; format: cell-based; details: CHO cells expressing human ERG channel; in short: as §2
[6] = target: Alpha-2C adrenergic receptor (Homo sapiens, UniProt P18825); experiment: Binding affinity to adrenergic alpha-2C receptor (unknown origin)
[7] = species: Homo sapiens; experiment: Selectivity ratio of EC50 for human 5-HT2A receptor to EC50 for human 5HT2C receptor
[8] = target: T3, CYP2B6 (Homo sapiens, UniProt P20813); experiment: Inhibition of human CYP2B6 using bupropion as substrate at 10 uM; format: ADME; details: probe bupropion
T3 sequence (P20813 whole entry): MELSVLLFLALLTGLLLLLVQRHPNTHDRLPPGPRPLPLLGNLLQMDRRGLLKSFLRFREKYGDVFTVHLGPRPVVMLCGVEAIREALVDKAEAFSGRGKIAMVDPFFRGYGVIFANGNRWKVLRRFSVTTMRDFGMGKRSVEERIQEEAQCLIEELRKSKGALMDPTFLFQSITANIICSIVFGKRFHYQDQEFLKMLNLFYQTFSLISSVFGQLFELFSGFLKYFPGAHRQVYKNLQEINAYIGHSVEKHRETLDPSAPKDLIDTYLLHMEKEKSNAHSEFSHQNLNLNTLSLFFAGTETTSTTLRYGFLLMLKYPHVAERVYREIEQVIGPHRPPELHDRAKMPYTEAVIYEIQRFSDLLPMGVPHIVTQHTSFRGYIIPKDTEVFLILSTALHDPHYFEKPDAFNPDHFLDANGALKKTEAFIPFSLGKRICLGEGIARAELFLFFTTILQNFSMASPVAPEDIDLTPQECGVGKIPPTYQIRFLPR

[9] = target: T4, 5-hydroxytryptamine receptor 2A (Homo sapiens, UniProt P28223); experiment: Agonist activity at human 5-HT2A receptor expressed in HEK293 cells assessed as calcium flux by FLIPR assay; format: functional, cell-based
[10] = target: T5, 5-hydroxytryptamine receptor 2C (Homo sapiens) (UniProt P28335); experiment: Agonist activity at human 5-HT2C receptor expressed in HEK293 cells assessed as calcium flux by FLIPR assay relative to 5-HT; format: functional, cell-based
T5 sequence (whole entry): T1 sequence (P28335 whole entry)
In short: (§3)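 Flp-In-293 cells stably expressing human 5-HT2A, 5-HT2B or 5-HT2C-INI; grown 24–48 h in DMEM/10% dialyzed FBS, plated on poly-L-Lys at 12000 cells/well in 1% dialyzed FBS for 24 h. Loaded 1 h at 37 °C with calcium dye in HBSS, 20 mM Hepes pH 7.40, 2.5 mM probenecid.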

[11] = target: 5-hydroxytryptamine receptor 2B (Homo sapiens, UniProt P41595); experiment: Agonist activity at human 5-HT2B receptor expressed in HEK293 cells assessed as calcium flux at 10 uM by FLIPR assay; format: functional, cell-based
In short: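 Flp-In-293 cells stably expressing human 5-HT2A, 5-HT2B or 5-HT2C-INI, grown in DMEM with 10% dialyzed FBS, then plated for 24 h in 1% dialyzed FBS. Cells were loaded 1 h at 37 °C with calcium dye in Hepes-buffered HBSS, pH 7.40, containing 2.5 mM probenecid. FLIPR read 10 s baseline, then 120 s after drug addition.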

[12] = target: CYP3A4 (Homo sapiens, UniProt P08684); experiment: Inhibition of human CYP3A4 using midazolam as substrate at 10 uM; format: ADME; details: probe midazolam
In short: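 Human liver microsomes with test compound at 10 µM; percent inhibition determined using bupropion (2B6), dextromethorphan (2D6) or midazolam (3A/3A4) as probe substrates.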

[13] = target: Alpha-2B adrenergic receptor (Homo sapiens, UniProt P18089); experiment: Binding affinity to adrenergic alpha-2B receptor (unknown origin)
[14] = target: T2, hERG (KCNH2); experiment: as §1; format: cell-based; details: CHO cells expressing human ERG channel; remark: listed apart in the source
[15] = target: T2, hERG (KCNH2); experiment: Inhibition of human ERG channel expressed in CHO cells at 30 uM by patch clamp method; format: cell-based; details: CHO cells expressing human ERG channel; in short: as §2
[16] = target: CYP2C19 (Homo sapiens, UniProt P33261); experiment: Inhibition of human CYP2C19 using omeprazole as substrate at 10 uM; format: ADME; details: probe omeprazole
[17] = target: D(3) dopamine receptor (Homo sapiens, UniProt P35462); experiment: Binding affinity to dopamine D3 receptor (unknown origin)
[18] = target: T4, 5-hydroxytryptamine receptor 2A; experiment: Agonist activity at human 5-HT2A receptor expressed in HEK293 cells assessed as calcium flux by FLIPR assay relative to 5-HT; format: functional, cell-based; in short: as §3
[19] = target: 5-hydroxytryptamine receptor 1A (Homo sapiens, UniProt P08908); experiment: Binding affinity to 5HT1A receptor (unknown origin)
[20] = test system: Mus musculus; experiment: Antipsychotic activity in C57BL/6J mouse assessed as reduction of amphetamine-induced locomotor activity administered ip 15 mins prior to amphetamine challenge measured for 105 mins by open field test relative to vehicle-treated control; format: functional, organism-based
[21] = target: 5-hydroxytryptamine receptor 7 (Homo sapiens, UniProt P34969); experiment: Binding affinity to 5HT7 receptor (unknown origin)
[22] = target: Alpha-2A adrenergic receptor (Homo sapiens, UniProt P08913); experiment: Binding affinity to adrenergic alpha-2A receptor (unknown origin)
[23] = target: Voltage-gated inwardly rectifying potassium channel KCNH2 (Homo sapiens, UniProt Q12809); experiment: Inhibition of human ERG channel expressed in CHO cells by patch clamp method; format: cell-based; details: human, cho
[24] = target: 5-hydroxytryptamine receptor 6 (Homo sapiens, UniProt P50406); experiment: Binding affinity to 5HT6 receptor (unknown origin)
[25] = target: CYP2D6 (Homo sapiens, UniProt P10635); experiment: Inhibition of human CYP2D6 using dextromethorphan as substrate at 10 uM; format: ADME; details: probe dextromethorphan
Sequence of CYP2D6 (P10635 whole entry): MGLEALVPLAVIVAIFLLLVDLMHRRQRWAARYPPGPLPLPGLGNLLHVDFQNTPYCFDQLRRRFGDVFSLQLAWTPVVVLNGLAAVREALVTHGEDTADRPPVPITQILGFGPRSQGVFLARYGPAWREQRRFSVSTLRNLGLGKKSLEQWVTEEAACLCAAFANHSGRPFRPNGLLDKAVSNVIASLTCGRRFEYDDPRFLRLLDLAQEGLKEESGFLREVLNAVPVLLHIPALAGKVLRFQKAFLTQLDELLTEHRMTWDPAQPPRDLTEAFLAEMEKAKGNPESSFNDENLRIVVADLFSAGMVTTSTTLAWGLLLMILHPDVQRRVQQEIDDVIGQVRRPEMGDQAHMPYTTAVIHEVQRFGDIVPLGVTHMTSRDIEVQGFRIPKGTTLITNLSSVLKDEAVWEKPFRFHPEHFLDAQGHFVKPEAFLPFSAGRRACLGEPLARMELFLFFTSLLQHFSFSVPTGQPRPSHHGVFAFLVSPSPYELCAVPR

T2 sequence (Q12809 whole entry): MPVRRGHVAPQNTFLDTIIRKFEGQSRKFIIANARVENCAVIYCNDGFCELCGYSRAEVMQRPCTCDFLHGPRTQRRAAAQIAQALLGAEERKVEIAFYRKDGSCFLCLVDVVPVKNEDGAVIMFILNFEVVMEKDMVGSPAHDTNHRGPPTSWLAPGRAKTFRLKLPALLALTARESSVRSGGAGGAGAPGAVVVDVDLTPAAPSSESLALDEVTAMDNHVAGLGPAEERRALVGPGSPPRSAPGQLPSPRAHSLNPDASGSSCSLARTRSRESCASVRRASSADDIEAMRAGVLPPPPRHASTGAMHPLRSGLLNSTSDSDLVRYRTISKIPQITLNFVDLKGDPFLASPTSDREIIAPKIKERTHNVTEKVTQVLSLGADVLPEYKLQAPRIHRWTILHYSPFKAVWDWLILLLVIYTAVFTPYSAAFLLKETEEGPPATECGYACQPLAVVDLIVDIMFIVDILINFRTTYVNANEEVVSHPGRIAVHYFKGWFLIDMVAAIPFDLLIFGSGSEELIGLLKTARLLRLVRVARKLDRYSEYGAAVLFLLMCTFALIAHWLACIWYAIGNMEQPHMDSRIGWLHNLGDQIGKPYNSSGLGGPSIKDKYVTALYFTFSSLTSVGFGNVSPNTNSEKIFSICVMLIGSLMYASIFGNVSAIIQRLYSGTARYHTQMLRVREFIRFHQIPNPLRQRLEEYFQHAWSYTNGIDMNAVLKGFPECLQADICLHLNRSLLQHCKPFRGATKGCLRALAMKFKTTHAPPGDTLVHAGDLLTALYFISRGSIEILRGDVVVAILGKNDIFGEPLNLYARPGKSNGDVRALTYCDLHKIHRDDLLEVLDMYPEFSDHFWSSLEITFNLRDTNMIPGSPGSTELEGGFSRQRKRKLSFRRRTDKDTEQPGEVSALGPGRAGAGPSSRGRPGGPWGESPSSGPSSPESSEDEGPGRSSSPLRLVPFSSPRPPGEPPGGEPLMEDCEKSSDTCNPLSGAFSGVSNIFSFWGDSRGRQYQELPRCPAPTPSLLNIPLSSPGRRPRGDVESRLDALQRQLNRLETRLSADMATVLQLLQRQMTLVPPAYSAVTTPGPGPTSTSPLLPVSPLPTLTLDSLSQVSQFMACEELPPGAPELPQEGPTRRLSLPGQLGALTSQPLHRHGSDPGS
T4 sequence (P28223 whole entry): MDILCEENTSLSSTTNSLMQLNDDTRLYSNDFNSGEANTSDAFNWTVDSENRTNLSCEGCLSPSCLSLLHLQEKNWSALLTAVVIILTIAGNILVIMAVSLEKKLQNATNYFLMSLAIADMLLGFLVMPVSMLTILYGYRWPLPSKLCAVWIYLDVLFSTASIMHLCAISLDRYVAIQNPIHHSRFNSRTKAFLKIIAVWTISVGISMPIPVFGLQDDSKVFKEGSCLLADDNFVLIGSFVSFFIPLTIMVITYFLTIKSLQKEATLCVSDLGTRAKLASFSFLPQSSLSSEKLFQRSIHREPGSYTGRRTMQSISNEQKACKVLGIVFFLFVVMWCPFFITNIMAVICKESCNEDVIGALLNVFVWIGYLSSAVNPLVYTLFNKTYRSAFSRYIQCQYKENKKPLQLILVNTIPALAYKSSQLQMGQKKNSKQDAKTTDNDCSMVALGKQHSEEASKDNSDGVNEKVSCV
Sequence of 5-hydroxytryptamine receptor 6 (P50406 whole entry): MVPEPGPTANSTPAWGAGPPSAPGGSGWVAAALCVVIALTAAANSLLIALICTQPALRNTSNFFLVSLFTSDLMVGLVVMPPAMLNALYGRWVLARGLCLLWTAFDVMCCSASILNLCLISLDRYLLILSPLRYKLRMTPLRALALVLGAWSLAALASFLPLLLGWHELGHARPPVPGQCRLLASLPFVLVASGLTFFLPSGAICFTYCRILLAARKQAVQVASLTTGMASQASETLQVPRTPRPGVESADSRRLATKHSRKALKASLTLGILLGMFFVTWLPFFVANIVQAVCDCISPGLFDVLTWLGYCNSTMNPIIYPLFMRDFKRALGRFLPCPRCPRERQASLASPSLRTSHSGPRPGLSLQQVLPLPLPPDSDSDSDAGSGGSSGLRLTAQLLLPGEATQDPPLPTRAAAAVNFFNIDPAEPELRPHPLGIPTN
Sequence of 5-hydroxytryptamine receptor 2B (P41595 whole entry): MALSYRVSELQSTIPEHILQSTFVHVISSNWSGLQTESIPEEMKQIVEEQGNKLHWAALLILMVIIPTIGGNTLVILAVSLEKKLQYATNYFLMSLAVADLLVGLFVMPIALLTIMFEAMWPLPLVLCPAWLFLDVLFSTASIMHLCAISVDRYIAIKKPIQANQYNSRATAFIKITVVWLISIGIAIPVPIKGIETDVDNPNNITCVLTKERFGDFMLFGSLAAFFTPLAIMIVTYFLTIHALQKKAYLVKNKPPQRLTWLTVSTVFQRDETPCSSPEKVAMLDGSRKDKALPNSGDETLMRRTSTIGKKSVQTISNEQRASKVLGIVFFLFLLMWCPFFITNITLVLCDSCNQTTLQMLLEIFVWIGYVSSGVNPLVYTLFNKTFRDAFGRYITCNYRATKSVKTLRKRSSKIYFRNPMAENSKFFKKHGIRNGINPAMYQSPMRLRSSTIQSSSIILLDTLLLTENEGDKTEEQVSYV
Sequence of D(3) dopamine receptor (P35462 whole entry): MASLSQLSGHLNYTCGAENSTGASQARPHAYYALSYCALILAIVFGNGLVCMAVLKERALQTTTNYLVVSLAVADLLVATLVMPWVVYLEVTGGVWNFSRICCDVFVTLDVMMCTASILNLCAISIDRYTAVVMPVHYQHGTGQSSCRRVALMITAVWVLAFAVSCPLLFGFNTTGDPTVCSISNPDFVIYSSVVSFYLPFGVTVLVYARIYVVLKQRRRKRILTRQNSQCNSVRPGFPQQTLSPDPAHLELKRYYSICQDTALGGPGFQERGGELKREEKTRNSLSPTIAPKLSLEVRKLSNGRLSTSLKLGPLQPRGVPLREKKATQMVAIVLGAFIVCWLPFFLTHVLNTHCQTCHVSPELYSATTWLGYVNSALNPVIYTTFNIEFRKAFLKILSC
Sequence of CYP3A4 (P08684 whole entry): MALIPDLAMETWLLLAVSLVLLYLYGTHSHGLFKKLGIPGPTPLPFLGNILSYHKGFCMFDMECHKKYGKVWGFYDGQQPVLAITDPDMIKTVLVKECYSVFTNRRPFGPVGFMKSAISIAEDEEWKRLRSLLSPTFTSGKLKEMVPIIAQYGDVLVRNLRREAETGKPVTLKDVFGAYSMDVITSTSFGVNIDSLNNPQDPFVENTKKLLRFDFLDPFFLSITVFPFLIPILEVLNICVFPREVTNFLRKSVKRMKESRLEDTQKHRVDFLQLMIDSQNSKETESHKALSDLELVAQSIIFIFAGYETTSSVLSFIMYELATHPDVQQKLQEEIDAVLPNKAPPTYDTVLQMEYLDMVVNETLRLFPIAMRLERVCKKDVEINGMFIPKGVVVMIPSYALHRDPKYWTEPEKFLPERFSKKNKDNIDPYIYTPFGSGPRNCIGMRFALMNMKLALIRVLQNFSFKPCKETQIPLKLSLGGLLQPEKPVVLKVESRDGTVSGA
Sequence of 5-hydroxytryptamine receptor 7 (P34969 whole entry): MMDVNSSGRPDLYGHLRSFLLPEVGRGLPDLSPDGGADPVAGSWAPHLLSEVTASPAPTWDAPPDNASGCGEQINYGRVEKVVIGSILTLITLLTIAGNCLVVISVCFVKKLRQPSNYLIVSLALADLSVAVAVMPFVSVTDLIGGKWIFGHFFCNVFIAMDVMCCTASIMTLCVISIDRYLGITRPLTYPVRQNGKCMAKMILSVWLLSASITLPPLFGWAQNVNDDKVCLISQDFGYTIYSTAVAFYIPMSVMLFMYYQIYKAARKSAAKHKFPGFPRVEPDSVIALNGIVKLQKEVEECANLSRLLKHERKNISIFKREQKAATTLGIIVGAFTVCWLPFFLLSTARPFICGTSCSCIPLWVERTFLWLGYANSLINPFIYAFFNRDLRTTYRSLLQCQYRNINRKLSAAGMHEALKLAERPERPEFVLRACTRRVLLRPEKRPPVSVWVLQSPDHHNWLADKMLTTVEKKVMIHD
Sequence of Alpha-2A adrenergic receptor (P08913 whole entry): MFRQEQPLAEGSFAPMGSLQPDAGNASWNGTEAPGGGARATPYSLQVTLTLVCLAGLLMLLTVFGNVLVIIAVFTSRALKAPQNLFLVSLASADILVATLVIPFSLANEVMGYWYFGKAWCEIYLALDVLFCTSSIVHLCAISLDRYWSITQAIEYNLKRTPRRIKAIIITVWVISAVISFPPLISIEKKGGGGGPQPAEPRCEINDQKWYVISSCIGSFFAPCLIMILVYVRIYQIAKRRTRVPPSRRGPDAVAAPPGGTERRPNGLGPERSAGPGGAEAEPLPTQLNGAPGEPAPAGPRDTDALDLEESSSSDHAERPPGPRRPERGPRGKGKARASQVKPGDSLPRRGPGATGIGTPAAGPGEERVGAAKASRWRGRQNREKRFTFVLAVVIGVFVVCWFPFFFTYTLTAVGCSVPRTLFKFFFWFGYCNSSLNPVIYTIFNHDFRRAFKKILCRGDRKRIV

C=CCOc1ccc(F)cc1[C@H]1C[C@@H]1CN.Cl
inhibition at 10 µM [1]: 35% | EC50 [2]: 4.2 nM | inhibition at […] [3]: 6.4% | inhibition at 3.3 µM [4]: 18% | inhibition at 10 µM [5]: 29% | Ki [6]: < 1000 nM | Ratio EC50 [7]: 89 | inhibition at 10 µM [8]: 80% | EC50 [9]: 374 nM | Emax [10]: 87% | Activity [11]: inactive | inhibition at 10 µM [12]: 15% | Ki [13]: < 1000 nM | inhibition at […] [14]: 8.7% | inhibition at 30 µM [15]: 45% | inhibition at 10 µM [16]: 22% | Ki [17]: < 1000 nM | Emax [18]: 56% | Ki [19]: < 1000 nM | Activity [20]: Dose-dependent effect | Ki [21]: < 1000 nM | Ki [22]: < 1000 nM | inhibition (INH) [23]: Dose-dependent effect | Ki [24]: < 1000 nM | inhibition at 10 µM [25]: 43%
